Test results published in ChEMBL document CHEMBL1125815, “2-Phenyl-3H-imidazo[4,5-b]pyridine-3-acetamides as non-benzodiazepine anticonvulsants and anxiolytics” (J Med Chem, 1991).

Key:
[1] = target: GABA-A receptor; anion channel; test: Displacement of [3H]flunitrazepam from GABA-A benzodiazepine receptor of rat cerebral cortex membrane; assay type: tissue-based
How it was run: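 Rat cerebral cortex P2+P3 membranes (fresh tissue, two freeze-thaw-wash cycles to remove endogenous GABA), 0.4 mg protein. Incubated with 1 nM [3H]flunitrazepam and six concentrations (1 × 10^-5 – 1 × 10^-10 M) for 30 min at 4 °C. Filtered on GF/b filters and counted. […] IC50 from log-logit regression, mean of replicates.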

[2] = test system: Mus musculus; test: Compound was tested for anticonvulsant activity against pentylenetetrazole-induced clonic seizures in mice; conv = 'convulsant at 10 mg/kg'; assay type: functional, organism-based; set-up: dose 10 mg/kg
How it was run: (§1)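 Female adult ICR mice, groups of eight, given test compound ip (100 mg/kg screen) in 0.5% aqueous methylcellulose or vehicle. Challenged 30 min later with pentyletetrazole 80 mg/kg sc and scored for clonic seizures.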

[3] = species on record: Mus musculus; test: Anticonvulsant activity against pentylenetetrazole-induced clonic seizures in mice; assay type: functional; how it was run: as §1
[4] = target: GABA-A receptor; anion channel; test: Displacement of [3H]-diazepam from GABA-A benzodiazepine receptor of rat cerebral cortex membrane; assay type: tissue-based
How it was run: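 Membranes skipped the freeze-thaw-wash cycles, so endogenous GABA was retained. Six concentrations (1 × 10^-5 – 1 × 10^-10 M), 30 min at 4 °C, glass-fiber filtration and scintillation counting. IC50 from log-logit regression.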

[5] = species on record: Mus musculus; test: Potentiation of ethanol (EtOH) induced sleep time in mice; assay type: functional; details: read-out: MED
How it was run: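 Compound given orally; the minimal effective dose (mg/kg po) for potentiating ethanol-induced sleep time in mice was reported.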

[6] = test system: Mus musculus; test: Compound was tested for anticonvulsant activity against pentylenetetrazole-induced clonic seizures in mice at dose 80 mg/kg.
[7] = species on record: Mus musculus; test: Neurotoxicity against mice in rotarod test; assay type: toxicity, organism-based; details: in vivo
How it was run: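 Groups of five randomly selected mice were dosed 30 min before being placed on a knurled 28-mm rod rotating at 6 rpm. Failure to stay on the rod for 1 min was scored as neurotoxic. ED50 (mg/kg ip) and confidence limits came from probit analysis.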

[8] = species on record: Rattus norvegicus; test: Anxiolytic activity by vogel punished drinking test in rats; assay type: functional; details: read-out: MED
How it was run: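 Modified Vogel conflict test. Rats were water-deprived for 48 h with food available. A drinkometer delivered a 0.65 mA shock after every 20th lick during a 3-min session starting at the first shock. Total shocks were compared with vehicle-treated rats by Dunnett's t test. Minimal effective dose reported in mg/kg ip.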

[9] = species on record: Mus musculus; test: Anxiolytic activity by light/dark exploratory behavioral test in mice; assay type: functional
How it was run: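 Mice were dosed 30 min before testing, then placed individually in a two-compartment light/dark activity chamber and left undisturbed for 5 min. Time spent in each compartment was compared with vehicle-treated mice by Dunnett's t test. Minimal effective dose and sedative dose reported in mg/kg ip.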

[10] = test system: Mus musculus; test: Anticonvulsant activity against picrotoxin-induced clonic seizures in mice at 3.2 mg/kg sc; assay type: functional; details: route subcutaneous
[11] = test system: Mus musculus; test: Compound was tested for anticonvulsant activity against bicuculline-induced clonic seizures in mice at 2.7 mg/kg sc; assay type: functional; details: route subcutaneous
[12] = test system: Mus musculus; test: Compound was tested for anticonvulsant activity against pentylenetetrazole-induced clonic seizures in mice at 80 mg/kg sc; assay type: functional; details: route subcutaneous; how it was run: as §1
[13] = test system: Mus musculus; test: Compound was tested for anticonvulsant activity against pentylenetetrazole-induced clonic seizures in mice on intraperitoneal administration; assay type: functional; details: ip; how it was run: as §1
[14] = species on record: Mus musculus; test: Compound was tested for anticonvulsant activity against maximal electroshock-induced […] seizures in mice at 50mA, 200 ms; assay type: functional

| Compound | IC50 [1] | ED50 ([3]; Mus musculus, read-out: ED50) | further results |
| --- | --- | --- | --- |
| CN(C)C(=O)Cn1c(-c2ccc(Cl)cc2Cl)nc2cccnc21 | > 10 µM | – | ED50 [2]: Convulsant |
| CN(C)C(=O)Cn1c(-c2ccc(Br)o2)nc2cccnc21 | 0.2 µM | 100 mg/kg | – |
| NC(=O)Cn1c(-c2ccc(C(F)(F)F)cc2)nc2cccnc21 | > 10 µM | 11.7 mg/kg | – |
| O=C(O)CCCNC(=O)Cn1c(-c2ccc(Cl)cc2)nc2cccnc21 | > 10 µM | – | – |
| Cc1ccc(-c2nc3cccnc3n2CC(=O)N(C)C)cc1 | 1.75 µM | 4.7 mg/kg | – |
| CN(C)C(=O)Cn1c(-c2ccco2)nc2cccnc21 | > 10 µM | > 100 mg/kg | – |
| CC(=O)NCCNC(=O)Cn1c(-c2ccc(Cl)cc2)nc2cccnc21 | 7.2 µM | – | – |
| NC(=O)Cn1c(-c2ccc(Cl)cc2)nc2ncccc21 | > 10 µM | – | – |
| O=C(O)CNC(=O)Cn1c(-c2ccc(Cl)cc2)nc2cccnc21 | – | – | IC50 [4]: 7.1 µM |
| O=C(Cn1c(-c2ccc(Cl)cc2)nc2cccnc21)N1CCCCC1 | 2.7 µM | 56.2 mg/kg | – |
| CCOC(=O)CCCNC(=O)Cn1c(-c2ccc(Cl)cc2)nc2cccnc21 | > 10 µM | 100 mg/kg | – |
| CN(C)C(=O)Cn1c(-c2ccc(Cl)cc2)nc2ccc(O)nc21 | 5.2 µM | – | – |
| CCCNC(=O)Cn1c(-c2ccc(Cl)cc2)nc2cccnc21 | – | 37.5 mg/kg | IC50 [4]: 1.26 µM |
| CCCN(CCC)C(=O)Cn1c(-c2ccc(Cl)cc2)nc2ncccc21 | > 10 µM | – | – |
| Cc1ccc2nc(-c3ccc(Cl)cc3)n(CC(=O)N(C)C)c2n1 | 0.88 µM | 2.5 mg/kg | – |
| CCCN(CCC)C(=O)Cn1c(-c2ccc(Cl)cc2)nc2cccnc21 | 0.38 µM | 11 mg/kg | – |
| CN(C)C(=O)Cn1c(-c2ccc([N+](=O)[O-])cc2)nc2cccnc21 | > 10 µM | 47 mg/kg | – |
| CN(C)C(=O)Cn1c(-c2ccccc2)nc2cccnc21 | > 10 µM | 35 mg/kg | – |

| Compound | IC50 [1] | ED50 ([3]; Mus musculus, read-out: ED50) | further results |
| --- | --- | --- | --- |
| CN(C)C(=O)Cn1c(-c2ccc(Br)cc2)nc2cccnc21 | – | 7 mg/kg | IC50 [4]: 3 µM |
| CN(C)C(=O)Cn1c(-c2cccc(Cl)c2)nc2cccnc21 | – | > 56.2 mg/kg | ED50 [3]: <100 mg/kg; IC50 [4]: 2.4 µM |
| CN(C)C(=O)Cn1c(Cc2ccc(Cl)cc2)nc2cccnc21 | > 10 µM | – | – |
| C[C@H](C(=O)N(C)C)n1c(-c2ccc(Cl)cc2)nc2cccnc21 | > 10 µM | 43.5 mg/kg | – |
| O=C(Cn1c(-c2ccc(Cl)cc2)nc2cccnc21)Nc1ccccn1 | 0.31 µM | 100 mg/kg | – |
| CN(C)C(=O)Cn1c(-c2ccsc2)nc2cccnc21 | > 10 µM | 38 mg/kg | – |
| CN(C)CCCNC(=O)Cn1c(-c2ccc(Cl)cc2)nc2cccnc21 | > 10 µM | 64 mg/kg | – |
| CN1C(=O)CN=C(c2ccccc2)c2cc(Cl)ccc21 [DIAZEPAM] | – | 0.9 mg/kg | minimal effective dose [5]: 2.5 mg/kg; ED50 [6]: 0.2 mg/kg; ED50 [7]: 1.7 mg/kg; minimal effective dose [8]: 1 mg/kg; Sedative dose [9]: 10 mg/kg; minimal effective dose ([9]; read-out: MED): 1 mg/kg |
| NC(=O)Cn1c(-c2ccc(Cl)cc2)nc2ccc[n+]([O-])c21 | > 10 µM | 52.1 mg/kg | – |
| O=C(Cn1c(-c2ccc(Cl)cc2)nc2cccnc21)N1CCOCC1 | 4.1 µM | 11.5 mg/kg | – |
| O=C1NC(=O)C(c2ccccc2)(c2ccccc2)N1 [PHENYTOIN] | – | – | ED50 [10]: > 100 mg/kg; ED50 [11]: > 100 mg/kg; ED50 [12]: > 300 mg/kg |
| CCCCN(CCCC)C(=O)Cn1c(-c2ccc(Cl)cc2)nc2cccnc21 | 0.9 µM | – | ED50 [13]: 38 mg/kg |
| CCC1(c2ccccc2)C(=O)NC(=O)NC1=O [PHENOBARBITAL] | – | – | ED50 [10]: 27.5 mg/kg; ED50 [11]: 37.7 mg/kg; ED50 [14]: 21.8 mg/kg; ED50 [12]: 13.2 mg/kg |
| CN(C)CCN(C)C(=O)Cn1c(-c2ccc(Cl)cc2)nc2cccnc21 | > 10 µM | 100 mg/kg | – |
| CN(C)C(=O)Cn1c(-c2ccc(Cl)cc2)nc2ccc[n+]([O-])c21 | > 10 µM | 20 mg/kg | – |
| O=C(Cn1c(-c2ccc(Cl)cc2)nc2cccnc21)Nc1cccnc1 | – | 100 mg/kg | IC50 [4]: 0.23 µM |
| CN(C)CCNC(=O)Cn1c(-c2ccc(Cl)cc2)nc2cccnc21 | > 10 µM | 62 mg/kg | – |
| CN(C)C(=O)Cn1c(-c2ccc(Br)s2)nc2cccnc21 | 2.5 µM | – | ED50 [13]: 100 mg/kg |
